From ChEMBL document CHEMBL1123080, “Synthesis and antiviral activity of the carbocyclic analogues of (E)-5-(2-halovinyl)-2'-deoxyuridines and (E)-5-(2-halovinyl)-2'-deoxycytidines” (1985)
In brackets after ≈: the same amount, converted by molar mass.

System: Vaccinia virus
Assay: Minimum inhibitory concentration (MIC) required to reduce vaccinia virus induced cytopathogenicity in primary rabbit kidney cell cultures
Format: functional
Details: Orthopoxvirus vaccinia
Outline: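 Primary rabbit kidney cell cultures were infected with virus and treated with compound. The MIC is the concentration that reduces virus-induced cytopathogenicity by 50%. Cytotoxicity was scored as microscopically visible alteration of normal cell morphology, with 400 μg/mL the highest concentration tested.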

Question: `NC1NC(=O)N([C@H]2C[C@H](O)[C@@H](CO)O2)C=C1/C=C/Br` (some centres not stated) was tested. Which MIC50 did it give?
Answer: The MIC50 was 200 µg/mL (≈ 598 µM).

Question: With `O=c1[nH]c(=O)n([C@H]2C[C@H](O)[C@@H](CO)O2)cc1/C=C/I` as the compound, how does the MIC50 read?
Answer: Its MIC50 is 7 µg/mL (≈ 18.4 µM).

Question: `O=c1[nH]c(=O)n([C@H]2C[C@H](O)[C@@H](CO)O2)cc1I` [IDOXURIDINE] was tested. Which MIC50 did it give?
Answer: Its MIC50 is 0.2 µg/mL (≈ 0.565 µM).

Question: Which MIC50 does the source give for `O=c1[nH]c(=O)n([C@H]2C[C@@H](CO)[C@H](O)C2)cc1/C=C/Br` here?
Answer: Its MIC50 is 300 µg/mL (≈ 906 µM).

Question: `O=c1[nH]c(=O)n(C2CC(O)C(CO)C2)cc1/C=C/I` (configuration not stated) was tested. Which MIC50 did it give?
Answer: Its MIC50 is 300 µg/mL (≈ 793 µM).

Question: For `Nc1nc(=O)n(C2CC(O)C(CO)C2)cc1/C=C/Br` (configuration not stated), which MIC50 is on record?
Answer: The MIC50 was over 200 µg/mL.

Question: With `O=c1[nH]c(=O)n([C@@H]2C[C@H](CO)[C@@H](O)C2)cc1I` as the compound, how does the MIC50 read?
Answer: Its MIC50 is 20 µg/mL (≈ 56.8 µM).
